Test results from ChEMBL document CHEMBL1250446, “Novel targets for Huntington's disease in an mTOR-independent autophagy pathway” (Nat Chem Biol, 2008).
Activity calls are given as the source filed them. Residues, ends and D or L forms follow the SMILES beside them.

Columns and labels:
SK-N-SH [1] = assay: Induction of autophagy in human SK-N-SH cells expressing EGFP-HDQ74 assessed as inhibition of Bay K8644-induced EGFP-HDQ74 aggregation at 1 uM after 48 hrs; type: functional, cell-based
Method in brief: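 SK-N-SH cells transfected with EGFP-HDQ74 (LipofectAMINE PLUS, 4 h), then exposed alongside 1 μM (±)-Bay K8644. Proportion of EGFP-positive cells with aggregates scored at 48 h post-transfection by a blinded observer.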

Danio rerio [2] = organism: Danio rerio; assay: Protection of neurodegeneration in zebrafish Huntington's disease model expressing EGFP-tagged huntingtin exon with EGFP-HDQ71 in rod photoreceptor assessed as decrease in […] aggregation at 3 uM
Danio rerio [3] = organism: Danio rerio; assay: Protection of neurodegeneration in zebrafish Huntington's disease model expressing EGFP-tagged huntingtin exon with EGFP-HDQ71 in rod photoreceptor assessed as decrease in […] aggregation at 3 uM; type: functional, organism-based
Method in brief: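 Transgenic zebrafish larvae raised in PTU to 3 d.p.f., then dark-reared 3–9 d.p.f. with drug in E3 medium (pH 7.2), refreshed daily. Fixed fish were cryosectioned at 12 μm and aggregates counted over 96 μm of the central eye. Means from 10 fish per group; ANOVA with Dunnett's test.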

SK-N-SH (Homo sapiens) [4] = assay: Induction of autophagy in human SK-N-SH cells assessed as increase in LC3-2 level at 0.33 uM after 24 hrs by immunoblotting analysis
Mus musculus = organism: Mus musculus; assay: Induction of autophagy in Atg deficient mouse […] expressing EGFP-HDQ74 at 1 uM after 48 hrs; type: functional
Drosophila [5] = assay: Protection of neurodegeneration in Drosophila Huntington's disease model assessed as induction autophagy at 2.5 mM; type: functional, organism-based
Method in brief: (§1)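 Progeny reared on instant food with drug (from 0.5 M DMSO stock) or DMSO, at 25°C, 70% humidity, 12 h light/dark. Photoreceptors scored by pseudopupil technique 2 days after eclosion; paired t-test on experiment averages.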

Danio rerio [6] = organism: Danio rerio; assay: Protection of neurodegeneration in zebrafish Huntington's disease model expressing EGFP-tagged huntingtin exon with EGFP-HDQ71 in rod photoreceptor assessed as induction of rhodopsin expression at 3 uM; type: functional, organism-based
Method in brief: (§2)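 Zebrafish larvae dark-reared 3–9 d.p.f. with drug in E3, refreshed daily, then lysed in RIPA/DTT. Western blot with anti-rhodopsin (Zpr3, 1:1000), anti-Zpr1 and anti-EGFP antibodies; ECL detection.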

Drosophila [7] = assay: Protection of neurodegeneration in Drosophila Huntington's disease model assessed as induction autophagy at 1.25 mM; type: functional, organism-based; method in brief: as §1
SK-N-SH (Homo sapiens) [8] = assay: Induction of autophagy in human SK-N-SH cells expressing EGFP-HDQ74 assessed as reduction in EGFP-HDQ74 aggregation at 1 uM after 48 hrs by densitometric analysis
SK-N-SH [9] = assay: Induction of autophagy in human SK-N-SH cells expressing EGFP-HDQ74/m-calpain assessed as inhibition of EGFP-HDQ74 aggregation at 1 uM after 48 hrs; type: functional, cell-based
Danio rerio [10] = organism: Danio rerio; assay: Protection of neurodegeneration in zebrafish Huntington's disease model expressing EGFP-tagged huntingtin exon with EGFP-HDQ71 in rod photoreceptor assessed as loss of rhodopsin expression at 3 uM
SK-N-MC [11] = assay: Induction of autophagy in Atg positive human SK-N-MC cells expressing EGFP-HDQ74 at 1 uM after 48 hrs; type: functional, cell-based
COS-7 [12] = assay: Induction of autophagy in african green monkey COS7 cells expressing EGFP-HDQ74 assessed as inhibition of PLC-epsilon overexpression-induced EGFP-HDQ74 aggregation at 50 uM after 48 hrs; type: functional, cell-based; conditions: Chlorocebus aethiops
COS-7 [13] = assay: Induction of autophagy in african green monkey COS7 cells expressing EGFP-LC3 assessed as increase in EGFP-LC3 vesicle at 50 uM after 24 hrs; type: functional, cell-based; conditions: Chlorocebus aethiops
COS-7 [14] = assay: Induction of autophagy in african green monkey COS7 cells assessed as increase in autophagosome at 50 uM after 24 hrs by electron microscopy; type: functional, cell-based; conditions: Chlorocebus aethiops
Method in brief: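 COS-7 cells exposed 24 h, fixed, and examined by electron microscopy. Early and late autophagosome-like structures were counted per 50 cell profiles. Student's t-test; error bars are standard error of the mean.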

PC-12 [15] = assay: Induction of autophagy in undifferentiated rat stable inducible PC12 cells expressing A53T alpha-synuclein assessed as A53T alpha-synuclein clearance at 10 uM after 96 hrs by calpain activation assay; type: functional, cell-based
PC-12 [16] = assay: Induction of autophagy in undifferentiated rat stable inducible PC12 cells expressing EGFP-HDQ74 assessed as EGFP-HDQ74 clearance at 10 uM after 96 hrs by calpain activation assay; type: functional, cell-based
PC-12 [17] = assay: Induction of autophagy in differentiated rat stable inducible PC12 cells expressing A53T alpha-synuclein assessed as A53T alpha-synuclein clearance at 10 uM after 96 hrs by calpain activation assay; type: functional, cell-based
HeLa = assay: Induction of autophagy in human HeLa cells expressing EGFP-LC3 assessed as increase in LC3-2 level at 50 uM in presence of 400 nM bafilomycin A1; type: functional, cell-based
COS-7 [18] = assay: Induction of autophagy in african green monkey COS7 cells expressing EGFP-HDQ74/rheb assessed as reduction in EGFP-HDQ74 aggregation at 50 uM after 48 hrs; type: functional, cell-based; conditions: Chlorocebus aethiops
PC-12 [19] = assay: Induction of autophagy in differentiated rat stable inducible PC12 cells expressing EGFP-HDQ74 assessed as EGFP-HDQ74 clearance at 10 uM after 96 hrs by calpain activation assay; type: functional, cell-based
COS-7 [20] = assay: Induction of autophagy in african green monkey COS7 cells assessed as increase in LC3-2 vesicle at 50 uM after 24 hrs by immunofluorescence assay; type: functional, cell-based; conditions: Chlorocebus aethiops
Method in brief: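 Fixed COS-7 cells, after 24 h exposure, immunostained for LC3 with an anti-LC3 primary and Alexa-conjugated secondary; confocal imaging of LC3-positive vesicles.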

COS-7 [21] = assay: Induction of autophagy in african green monkey COS7 cells expressing EGFP-LC3 assessed as increase in EGFP-LC3 vesicle at 0.2 uM after 2 hrs; type: functional, cell-based; conditions: Chlorocebus aethiops
Method in brief: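 COS-7 transfected 4 h with EGFP-LC3, then exposed 2 h together with 2.5 μM thapsigargin. Each EGFP-positive cell was scored positive if it had >5 EGFP-LC3 vesicles. Blinded fluorescence microscopy; triplicate, at least twice.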

COS-7 [22] = assay: Induction of autophagy in african green monkey COS7 cells expressing EGFP-HDQ74/rheb assessed as reduction in EGFP-HDQ74 aggregation at 0.2 uM after 2 hrs; type: functional, cell-based; conditions: Chlorocebus aethiops
Danio rerio [23] = organism: Danio rerio; assay: Protection of neurodegeneration in zebrafish Huntington's disease model expressing EGFP-tagged huntingtin exon with EGFP-HDQ71 in rod photoreceptor assessed as induction of rhodopsin expression at 1 uM; type: functional, organism-based; method in brief: as §2
SK-N-MC [24] = assay: Cytotoxicity against human SK-N-MC cells expressing EGFP-HDQ74 at 1 uM after 48 hrs; type: cell-based
SK-N-SH [25] = assay: Induction of autophagy in human SK-N-SH cells assessed as inhibition of Bay K8644-induced calpain activation; type: functional, cell-based
Method in brief: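 SK-N-SH cells pretreated 15 min, then given 1 μM (±)-Bay K8644 for 4 h. The active calpain small subunit was detected by immunoblot.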

COS-7 [26] = assay: Induction of autophagy in african green monkey COS7 cells expressing PLC-epsilon assessed as calpain activation at 2.5 uM after 30 mins by immunoblotting analysis; type: functional, cell-based; conditions: Chlorocebus aethiops
Method in brief: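 Calpain activation in COS-7 after 30 min exposure, alongside 2.5 μM thapsigargin where applied; immunoblot of the active calpain small subunit.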

Danio rerio [27] = organism: Danio rerio; assay: Protection of neurodegeneration in zebrafish Huntington's disease model expressing EGFP-tagged huntingtin exon with EGFP-HDQ71 in rod photoreceptor assessed as decrease in […] aggregation at 100 uM; type: functional, organism-based
Method in brief: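 Transgenic zebrafish embryos kept in 0.1 mM PTU from 1 to 3 d.p.f. and screened by EGFP, then dark-reared 3–9 d.p.f. in compound in E3 medium (pH 7.2), refreshed daily. Fixed in 4% PFA, cryosectioned at 12 μm; aggregates counted over 96 μm of central eye. Mean of 10 fish; ANOVA with Dunnett test.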

Danio rerio [28] = organism: Danio rerio; assay: Protection of neurodegeneration in zebrafish Huntington's disease model expressing EGFP-tagged huntingtin exon with EGFP-HDQ71 in rod photoreceptor assessed as induction of rhodopsin expression at 100 uM; type: functional, organism-based
Method in brief: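 Zebrafish larvae dosed 3–9 d.p.f. in E3 medium (daily refresh, dark-reared), lysed in 80% RIPA/100 mM DTT with protease inhibitor for 1 h on ice. Proteins run on 10% SDS-PAGE and blotted with anti-rhodopsin (Zpr3, 1:1000), anti-Zpr1 and anti-EGFP; ECL detection.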

PC-12 [29] = assay: Induction of autophagy in rat stable inducible PC12 cells expressing A53T alpha-synuclein assessed as A53T alpha-synuclein clearance at 500 uM after 24 hrs by densitometric analysis; type: functional, cell-based
Method in brief: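 Inducible PC12 A53T α-synuclein (HA) cells induced with 1 μg/ml doxycycline for 48 h. Doxycycline then removed for 24 h with compound or DMSO. Remaining protein measured by anti-HA immunoblot, densitometry relative to actin.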

PC-12 [30] = assay: Induction of autophagy in rat stable inducible PC12 cells expressing A53T alpha-synuclein assessed as inhibition of PACAP-retarded A53T alpha-synuclein clearance at 500 uM after 24 hrs by densitometric analysis; type: functional, cell-based
Method in brief: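 Inducible PC12 A53T α-synuclein line (doxycycline 1 μg/ml 48 h, then 24 h off-induction) treated 24 h with 100 nM PACAP with or without compound. Clearance measured by anti-HA immunoblot, densitometry relative to actin.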

COS-7 [31] = assay: Induction of autophagy in african green monkey COS7 cells expressing EGFP-HDQ74/m-calpain assessed as decrease in EGFP-HDQ74 aggregation at 500 uM after 48 hrs; type: functional, cell-based; conditions: Chlorocebus aethiops
SK-N-SH [32] = assay: Induction of autophagy in human SK-N-SH cells expressing EGFP-HDQ74 assessed as reduction in EGFP-HDQ74 aggregation at 500 uM after 48 hrs by densitometric analysis; type: functional, cell-based
PC-12 [33] = assay: Induction of autophagy in rat stable inducible PC12 cells assessed as increase in LC3-2 level at 500 uM after 24 hrs by immunoblotting analysis; type: functional, cell-based
Method in brief: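 Stable inducible PC12 cells exposed 24 h; endogenous LC3-II measured by anti-LC3 immunoblotting, with densitometry relative to actin.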

COc1ccc(CCN(C)CCCC(C#N)(c2ccc(OC)c(OC)c2)C(C)C)cc1OC (stereo not given)
inactive: Activity (Mus musculus) | Activity (SK-N-SH [9]) | Activity (Danio rerio [10])
active: Activity (SK-N-SH [1]) | Activity (Danio rerio [2]) | Activity (Danio rerio [3]) | Activity (SK-N-SH (Homo sapiens) [4]) | Activity (Drosophila [5]) | Activity (Danio rerio [6]) | Activity (Drosophila [7]) | Activity (SK-N-SH (Homo sapiens) [8]) | Activity (SK-N-MC [11])

CCCC[C@@H](C=O)NC(=O)[C@H](CC(C)C)NC(=O)OCc1ccccc1
active: Activity (COS-7 [12]) | Activity (COS-7 [13]) | Activity (COS-7 [14]) | Activity (PC-12 [15]) | Activity (PC-12 [16]) | Activity (PC-12 [17]) | Activity (HeLa) | Activity (COS-7 [18]) | Activity (PC-12 [19])

CSCC[C@@H](C=O)NC(=O)[C@H](CC(C)C)NC(=O)[C@H](CC(C)C)NC(C)=O (Ac-Leu-Leu-Met-aldehyde)
active: Activity (COS-7 [20]) | Activity (HeLa)

CO[C@H]1C[C@@H]2CC[C@@H](C)[C@@](O)(O2)C(=O)C(=O)N2CCCC[C@H]2C(=O)O[C@H]([C@H](C)C[C@@H]2CC[C@@H](O)[C@H](OC)C2)CC(=O)[C@H](C)/C=C(\C)[C@@H](O)[C@@H](OC)C(=O)[C@H](C)C[C@H](C)/C=C/C=C/C=C/1C
active: Activity (COS-7 [21]) | Activity (COS-7 [22])

COC(=O)C1=C(C)NC(C)=C([N+](=O)[O-])C1c1ccccc1C(F)(F)F (racemic)
active: Activity (Danio rerio [23]) | inhibition (SK-N-SH [25]) Dose-dependent effect | Activity (SK-N-MC [11]) | Activity (COS-7 [26])
Toxic: Activity (SK-N-MC [24])
inactive: Activity (Mus musculus) | Activity (Danio rerio [6]) | Activity (SK-N-SH (Homo sapiens) [8])

C[C@H]1O[C@@H](n2cnc3c(N)ncnc32)C[C@@H]1O
active: Activity (Danio rerio [27]) | Activity (Danio rerio [28]) | Activity (PC-12 [29]) | Activity (PC-12 [30]) | Activity (COS-7 [31]) | Activity (SK-N-SH [32]) | Activity (PC-12 [33])
